This is a sample that favours compounds with a hit; in the whole collection about 3.5% have one here.
RGS4 pot: potentiators or activators of RGS4; HEK293 M3R/inducible RGS4, carbachol calcium flux Fluo4; active compounds read low; B-score at 10 µM; AID 463111; hit rate 0.92% among 310,000;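 active means B-score of the integrated calcium signal more than 4 SD below the library mean, with starting fluorescence not abnormally high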;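 further: negative B-score means reduced calcium response which marks RGS4 activation or potentiation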
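Also added: carbachol at ECmax as muscarinic agonist stimulus; Assay system: HEK293 cells with stable M3R and inducible RGS4; Timing: overnight RGS4 induction, 30 min dye load 37 °C, 20 min compound RT; Measured by: Fluo4-AM (2 µM) calcium-flux fluorescence, kinetic read.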
MrgX1 allo act: allosterically activates human MrgX1 receptor signaling | AID 588675 | MrgX1-HEK293, Fluo-4 calcium flux, FDSS; active compounds read high | Q96LB2 | hit rate 0.63% among 310,000 | B-score at 10 µM;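 active means plate-corrected calcium response at least 3 library SD above typical, normal starting fluorescence, not activating the receptor alone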;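 further: compound read alongside a low EC10 to EC30 dose of BAM8-22 agonist; peak minus trough fluorescence over baseline measured at the second addition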
Target sequence (Q96LB2 whole entry, looked up): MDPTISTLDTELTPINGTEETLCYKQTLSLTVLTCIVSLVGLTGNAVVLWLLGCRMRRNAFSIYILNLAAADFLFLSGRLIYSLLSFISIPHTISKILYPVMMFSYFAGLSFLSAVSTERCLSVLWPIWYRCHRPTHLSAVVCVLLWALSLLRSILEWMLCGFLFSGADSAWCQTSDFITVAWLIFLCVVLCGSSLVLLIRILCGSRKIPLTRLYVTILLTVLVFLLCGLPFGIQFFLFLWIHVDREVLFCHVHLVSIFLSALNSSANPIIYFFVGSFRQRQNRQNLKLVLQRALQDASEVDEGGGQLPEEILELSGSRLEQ
RGS4 inh: human RGS4 inhibition; HEK293 M3R/RGS4 inducible, Fluo-4 calcium flux; active compounds read high; triggered by carbachol at its EC20; B-score at 10 µM; hit rate 0.45% among 310,000; AID 463165;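 active means B-score, a plate-corrected calcium signal, over three deviations above library mean, with baseline fluorescence within five deviations of library mean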;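 further: RGS4 expression induced by doxycycline in cells with stable M3 receptor; B-score is computed from the integrated fluorescence ratio over baseline after carbachol; higher B-score means a larger calcium signal and so more RGS4 inhibition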
Target sequence (P49798 whole entry, looked up): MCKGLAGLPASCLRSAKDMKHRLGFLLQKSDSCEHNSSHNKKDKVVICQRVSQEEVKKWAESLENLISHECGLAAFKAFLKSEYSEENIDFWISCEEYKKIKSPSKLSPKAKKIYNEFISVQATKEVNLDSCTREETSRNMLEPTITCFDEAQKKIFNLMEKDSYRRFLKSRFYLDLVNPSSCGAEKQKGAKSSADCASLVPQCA
MrgX1 antag: human MrgX1 receptor antagonism, primary screen; Q96LB2; MRGX1-HEK293 calcium flux, Fluo-4, BAM8-22 antagonism; active compounds read low; B-score at 10 µM; hit rate 1.3% among 310,000;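 active means calcium-response B-score plate-corrected more than 3 library SD below zero, starting fluorescence within 5 deviations, no agonist response on first addition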;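 further: peak minus trough fluorescence over baseline after final BAM8-22 challenge near maximal dose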
MrgX1 ag: human MrgX1 receptor agonism, primary screen; MrgX1-HEK293 cells, Fluo-4 calcium fluorescence, agonist mode; active compounds read high; hit rate 0.44% among 310,000; B-score at 10 µM;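 active means calcium response B-score plate-corrected fluorescence ratio at least 3 library SD, with starting fluorescence B-score inside 5 SD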
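System: HEK293 cells stably expressing human MrgX1 receptor; Dosing: test compound in the initial addition of three; Schedule: overnight plating, then 30 min 37 °C plus 30 min room-temperature dye loading; Detection: kinetic calcium dye fluorescence, Fluo-4 NW; Controls: per-plate positive and negative controls for Z′ factor.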
RGS4 inh valid: validation of RGS4 inhibitors; calcium response, % at 10 µM; AID 492999; hit rate 65% among 1,700; HEK293 M3R/RGS4, carbachol calcium Fluo-4 fluorescence; carbachol added at its EC20; 0 = buffer wells, 100 = carbachol control; shares compounds with RGS4 inh;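 active means duplicate-averaged calcium response above the buffer-only control mean plus 5 SD of those controls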;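 further: integrated fluorescence ratio F max minus min over baseline F0; higher response in RGS4-induced cells means RGS4 inhibition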
RGS4 uninduced: non-induced cell nonspecific activity of RGS4 inhibitors. hit rate 20% among 1,900. activity (percent), % at 10 µM. shares compounds with RGS4 inh. HEK293 M3R non-induced, carbachol calcium Fluo-4; submaximal (EC20) carbachol stimulus; buffer wells 0%, carbachol control wells 100%. AID 493000; call rule not given here;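 further: RGS4 induction absent so cells express M3R without RGS4; higher means more calcium signal and flags a non-specific hit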
RGS4 inh ctr2: signal in non-induced cells without carbachol, RGS4 inhibitor counter-screen | shares compounds with RGS4 inh | HEK293 M3R/RGS4 non-induced, Fluo-4 calcium, no carbachol; normalised: buffer wells 0%, carbachol wells 100% | calcium response (agonist-mode artifact), % at 10 µM | hit rate 22% among 1,900;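 active means duplicate-averaged calcium rise in uninduced cells above buffer wells' mean plus 5 SD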
Starred values were filed as active, the others as inactive; i = inactive; nt = no result shown.

SMILES	RGS4 pot	MrgX1 allo act	RGS4 inh	MrgX1 antag	MrgX1 ag	RGS4 inh valid	RGS4 uninduced	RGS4 inh ctr2
CC(=O)N1CCN(CC(=O)Nc2c(Cl)cc(Cl)cc2Cl)CC1	i	i	i	i	i	nt	nt	nt
Cc1cc(=O)oc2c3c(cc(OCC(=O)N[C@@H](C)C(=O)O)c12)OC(C)(C)CC3	i	i	i	i	i	nt	i	i
CN(C1=NC(=O)C(CC(=O)Nc2ccc(Br)cc2)S1)c1ccc(O)cc1 (stereo not drawn)	i	i	i	i	i	nt	nt	nt
COCCNC(=S)N(CCc1c(C)[nH]c2ccc(Cl)cc12)Cc1cccs1	i	i	5*	i	i	6.0%*	i	i
COc1ccccc1CN(Cc1cc2cc3c(cc2[nH]c1=O)OCCO3)Cc1nnnn1Cc1ccco1	i	i	19*	i	i	7.5%*	i	12%*
FC(F)(F)c1cc(CCN2CCNC[C@H]2Cc2cccc3ccccc23)cc(C(F)(F)F)c1	i	i	5.1*	i	i	7.0%*	i	i
C=CCNc1nnc(SC2CC(=O)N(c3ccc(OCCC)cc3)C2=O)s1 (stereo not drawn)	i	i	i	i	i	i	i	i
CCOCCCNC(=O)/C(C#N)=C/c1ccc(Cl)c([N+](=O)[O-])c1	i	i	11*	i	i	34%*	i	i
CCCCNC(=S)Nc1ccccc1F	i	i	i	i	i	nt	nt	nt
CCOC(=O)Nc1ccc(=O)n(Cc2c(Cl)cccc2Cl)c1	i	i	7.7*	i	i	36%*	28%*	i
COc1ccc2c(c1OC)C(=O)OC2Nc1nc(-c2ccc([N+](=O)[O-])cc2)cs1 (stereo not drawn)	i	i	i	i	i	i	i	i
Cc1cc(N2CCCC2)ccc1/C=C1/C(=O)N(C)C(=S)N1C	i	i	i	i	i	nt	nt	nt
COc1ccc(C(C[N+](=O)[O-])c2c(-c3ccccc3)cc3ccccn23)c(OC)c1 (stereo not drawn)	i	i	i	i	54*	i	i	20%*
CC1Cc2ccccc2N1C(=O)CSc1nnnn1C(C)C (stereo not drawn)	i	i	i	i	i	nt	nt	nt
COC(=O)/C(=C/c1c[nH]c2ccccc12)[N+](=O)[O-]	i	i	21*	i	34*	18%*	35%*	20%*
CN(C)/N=C/C=C1\CCC/C(=C\c2ccc(F)c(F)c2)C1=O	i	i	23*	i	i	8.5%*	i	i
CCOC(=O)C1=C(CSc2nc3c(cc2C#N)CCC3)OC(N)=C(C#N)C1c1ccccc1 (stereo not drawn)	i	i	i	i	i	nt	nt	nt
O=c1[nH]c(/C=C/c2ccc([N+](=O)[O-])cc2)c([N+](=O)[O-])c(=O)[nH]1	i	i	i	i	i	i	i	i
O=C(c1ccccc1Cl)N1CCNCC1	i	i	i	i	i	nt	nt	nt
CCN(C(=O)CSc1nnc(-c2ccncc2)n1Cc1ccccc1)C1CCS(=O)(=O)C1 (stereo not drawn)	i	i	i	i	i	nt	nt	nt
COc1ccc(CCn2c(=N)c(S(=O)(=O)c3ccccc3)cc3c(=O)n4ccccc4nc32)cc1	i	i	i	i	i	nt	nt	nt
Cc1cccc(N2CCN(C(=S)NCCc3ccccc3)CC2)c1C	i	i	i	i	i	nt	nt	nt
O=C(C1=C(O)C(=O)N(c2ncccn2)C1c1cccc(Cl)c1)c1ccco1 (stereo not drawn)	i	i	i	i	i	nt	nt	nt
C[C@H]1C=C(C(=O)O)O[C@@H](OCc2ccc(CO)cc2)C1	i	i	i	i	i	nt	nt	nt
O=C(Nc1cc(C(F)(F)F)ccc1N1CCOCC1)c1n[nH]c(=O)c2ccccc12	i	i	7.5*	i	i	24%*	i	i
SMILES	RGS4 pot	MrgX1 allo act	RGS4 inh	MrgX1 antag	MrgX1 ag	RGS4 inh valid	RGS4 uninduced	RGS4 inh ctr2
NC(=O)NC1CCCc2c1[nH]c1ccc(Cl)cc21 (stereo not drawn)	i	i	5.3*	i	i	8.5%*	i	i
CN1C(N)=NC(=O)/C1=C\c1ccc(Br)cc1	i	i	i	i	i	nt	nt	nt
NC(=O)c1ccc(C(F)(F)F)n(Cc2cccc(Cl)c2)c1=O	i	i	i	i	i	nt	nt	nt
COc1ccc(-c2nsc3c(N4CCN(C(=O)c5ccco5)CC4)ncnc23)cc1	i	i	i	i	i	i	i	i
CN(c1ccccc1)c1ccc(/C=C/[N+](=O)[O-])cc1	i	i	6.1*	i	i	32%*	i	108%*
CN(C)/N=C/C=C1\CC/C(=C\c2ccc(F)c(F)c2)C1=O	i	i	i	i	i	nt	i	16%*
CCn1cc([N+](=O)[O-])c(C(=O)N2N=C(c3ccc4ccccc4c3)CC2c2ccccc2O)n1 (stereo not drawn)	i	i	i	i	i	nt	i	i
Cc1c(CCC(=O)N2CCC(C(=O)O)CC2)c(=O)oc2cc3oc4c(c3cc12)CCCC4	i	i	i	i	i	nt	nt	nt
CCCCC1=CC2=C(c3ccco3)C(=O)C(C)(OC(=O)c3ccc(OC)cc3)C(=O)C2=CN1C1CC1 (stereo not drawn)	i	i	9.3*	i	i	5.5%*	i	i
CC(C)CC(OC(=O)c1ccco1)C(=O)NC1CCCC1 (stereo not drawn)	i	i	i	i	i	nt	nt	nt
Cc1ccc(/C=C2\SC(N3CCCC3)=NC2=O)cc1	i	i	i	i	i	nt	nt	nt
COc1nc(Nc2cccc(C)c2)nc(N2CCCCC2)n1	i	i	i	i	i	i	i	i
CC(NCC(O)COCCC12CC3CC(CC(C3)C1)C2)c1ccccc1 (stereo not drawn)	i	i	4.7*	i	i	i	i	24%*
C/C(N)=C(/C#N)C(=O)COC(=O)C1CCC(C(C)(C)C)CC1 (stereo not drawn)	i	i	i	i	i	nt	nt	nt

Compound activity (PubChem)
